These results are taken from ChEMBL document CHEMBL1122900, “Effects of alkyl and aryl substitution on the myocardial specificity of radioiodinated phosphonium, arsonium, and ammonium cations” (J Med Chem, 1985).

The subject of data set [1] is Rattus norvegicus. The data set can be described thus: Evaluated for the distribution of radioactivity in tissues of female Fischer rats liver after 60 minutes intravenous administration; dose/g, range 0.44-0.54. Format: ADME, organism-based. Particulars: in vivo, 1 h. An outline of the steps: (§1)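 Female Fischer 344 rats (10-12 weeks, 170-200 g), fed ad libitum, got a single iv tail-vein injection under ether anaesthesia of the 125I-labelled cation (2.85-8.38 μCi). The tracer was dissolved in Me2SO, diluted with saline to 1% Me2SO and filtered. At the set times rats were killed by cervical fracture and blood taken by cardiac puncture. Organs were rinsed, blotted, weighed and gamma-counted against injectate standards. Results are %dose/g, mean and range, n=5. Thyroid weight was taken as 7.5 mg/100 g body weight.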

For data set [2], the system named is Rattus norvegicus. As to the kind of experiment: Evaluated for the distribution of radioactivity in tissues of female Fischer rats thyroid after 30 minutes intravenous administration; dose/g, range 26-40. To be noted: in vivo, 0.5 h. Format: ADME, organism-based, Thyroid gland.
Data set [3] deals with Rattus norvegicus. The data set can be described thus: Evaluated for the distribution of radioactivity in tissues of female Fischer rats liver after 30 minutes intravenous administration; dose/g, range 0.55-0.71. Format: ADME, organism-based. Particulars: in vivo, 0.5 h.
Data set [4] deals with Rattus norvegicus. As to the kind of experiment: Evaluated for the distribution of radioactivity in tissues of female Fischer rats lungs after 30 minutes intravenous administration; dose/g, range 0.91-1.74. Format: ADME, organism-based, Lung. Particulars: in vivo, 0.5 h.
Data set [5] has as its system Rattus norvegicus. The data set can be described thus: Evaluated for the distribution of radioactivity in tissues of female Fischer rats liver after 5 minutes intravenous administration; dose/g, range 1.04-2.56. In kind it is ADME, organism-based. To be noted: in vivo.
The test system of data set [6] is Rattus norvegicus. The data set can be described thus: Evaluated for the distribution of radioactivity in tissues of female Fischer rats heart after 5 minutes intravenous administration; dose/g, range 3.80-5.74. In kind it is ADME, organism-based. Particulars: in vivo.
The subject of data set [7] is Rattus norvegicus. As to the kind of experiment: Evaluated for the distribution of radioactivity in tissues of female Fischer rats blood after 5 minutes intravenous administration; dose/g, range 0.27-0.33. Format: ADME, organism-based. Particulars: in vivo.
Data set [8] deals with Rattus norvegicus. The data set can be described thus: Evaluated for the distribution of radioactivity in tissues of female Fischer rats kidneys after 60 minutes intravenous administration; dose/g, range 5.67-8.41. In kind it is ADME, organism-based, Kidney. To be noted: in vivo, 1 h.
Data set [9] concerns Rattus norvegicus. The data set can be described thus: Evaluated for the distribution of radioactivity in tissues of female Fischer rats lungs after 5 minutes intravenous administration; dose/g, range 1.41-2.17. In kind it is ADME, organism-based, Lung. To be noted: in vivo.
In data set [10] the test system is Rattus norvegicus. The data set can be described thus: Evaluated for the distribution of radioactivity in tissues of female Fischer rats blood after 60 minutes intravenous administration; dose/g, range 0.12-0.14. In kind it is ADME, organism-based. To be noted: in vivo, 1 h.
Data set [11] deals with Rattus norvegicus. The data set can be described thus: Evaluated for the distribution of radioactivity in tissues of female Fischer rats heart after 30 minutes intravenous administration; dose/g, range 3.17-4.70. In kind it is ADME, organism-based. Particulars: in vivo, 0.5 h.
Data set [12] relates to Rattus norvegicus. The data set can be described thus: Evaluated for the distribution of radioactivity in tissues of female Fischer rats heart after 60 minutes intravenous administration; dose/g, range 3.51-5.44. Format: ADME, organism-based. Particulars: in vivo, 1 h.
In data set [13] the test system is Rattus norvegicus. The data set can be described thus: Evaluated for the distribution of radioactivity in tissues of female Fischer rats blood after 30 minutes intravenous administration; dose/g, range 0.10-0.13. In kind it is ADME, organism-based. Particulars: in vivo, 0.5 h.
Data set [14] concerns Rattus norvegicus. The data set can be described thus: Evaluated for the distribution of radioactivity in tissues of female Fischer rats thyroid after 60 minutes intravenous administration; dose/g, range 26-42. Format: ADME, organism-based, Thyroid gland. To be noted: in vivo, 1 h. An outline of the steps:
as §1

Data set [15] relates to Rattus norvegicus. The data set can be described thus: Evaluated for the distribution of radioactivity in tissues of female Fischer rats thyroid after 5 minutes intravenous administration; dose/g, range 26-49. Format: ADME, organism-based, Thyroid gland. Particulars: in vivo.
For data set [16], the system named is Rattus norvegicus. The data set can be described thus: Evaluated for the distribution of radioactivity in tissues of female Fischer rats lungs after 60 minutes intravenous administration; dose/g, range 1.07-1.26. In kind it is ADME, organism-based, Lung. To be noted: in vivo, 1 h. An outline of the steps: as §1
The subject of data set [17] is Rattus norvegicus. As to the kind of experiment: Evaluated for the distribution of radioactivity in tissues of female Fischer rats kidneys after 5 minutes intravenous administration; dose/g, range 1.04-2.56. Format: ADME, organism-based, Kidney. Particulars: in vivo.
For data set [18], the system named is Rattus norvegicus. The data set can be described thus: Evaluated for the distribution of radioactivity in tissues of female Fischer rats kidneys after 30 minutes intravenous administration; dose/g, range 8.28-10.72. In kind it is ADME, organism-based, Kidney. To be noted: in vivo, 0.5 h.
For data set [19], the system named is Rattus norvegicus. The data set can be described thus: Evaluated for the distribution of radioactivity in tissues of female Fischer rats heart after 5 minutes intravenous administration; dose/g, range 2.78-3.62. In kind it is ADME, organism-based. Particulars: in vivo.
Data set [20] deals with Rattus norvegicus. The data set can be described thus: Evaluated for the distribution of radioactivity in tissues of female Fischer rats liver after 60 minutes intravenous administration; dose/g, range 0.24-0.30. Particulars: in vivo, 1 h. Format: ADME, organism-based.
Data set [21] relates to Rattus norvegicus. As to the kind of experiment: Evaluated for the distribution of radioactivity in tissues of female Fischer rats heart after 60 minutes intravenous administration; dose/g, range 3-3.70. Format: ADME, organism-based. To be noted: in vivo, 1 h.
For data set [22], the system named is Rattus norvegicus. The data set can be described thus: Evaluated for the distribution of radioactivity in tissues of female Fischer rats lungs after 5 minutes intravenous administration; dose/g, range 0.95-1.49. To be noted: in vivo. In kind it is ADME, organism-based, Lung.
For data set [23], the system named is Rattus norvegicus. As to the kind of experiment: Evaluated for the distribution of radioactivity in tissues of female Fischer rats lungs after 30 minutes intravenous administration; dose/g, range 0.99-1.23. Format: ADME, organism-based, Lung. To be noted: in vivo, 0.5 h.
Data set [24] has as its system Rattus norvegicus. As to the kind of experiment: Evaluated for the distribution of radioactivity in tissues of female Fischer rats kidneys after 5 minutes intravenous administration; dose/g, range 10.7-16.9. Format: ADME, organism-based, Kidney. To be noted: in vivo.
Data set [25] relates to Rattus norvegicus. The data set can be described thus: Evaluated for the distribution of radioactivity in tissues of female Fischer rats heart after 30 minutes intravenous administration; dose/g, range 2.67-4.31. Format: ADME, organism-based. Particulars: in vivo, 0.5 h.
In data set [26] the test system is Rattus norvegicus. The data set can be described thus: Evaluated for the distribution of radioactivity in tissues of female Fischer rats blood after 30 minutes intravenous administration; dose/g, range 0.22-0.32. Format: ADME, organism-based. Particulars: in vivo, 0.5 h.
In data set [27] the test system is Rattus norvegicus. As to the kind of experiment: Evaluated for the distribution of radioactivity in tissues of female Fischer rats kidneys after 30 minutes intravenous administration; dose/g, range 10.5-14.4. Format: ADME, organism-based, Kidney. Particulars: in vivo, 0.5 h.
The subject of data set [28] is Rattus norvegicus. The data set can be described thus: Evaluated for the distribution of radioactivity in tissues of female Fischer rats thyroid after 5 minutes intravenous administration; dose/g, range 22-25. Format: ADME, organism-based, Thyroid gland. Particulars: in vivo.
The test system of data set [29] is Rattus norvegicus. The data set can be described thus: Evaluated for the distribution of radioactivity in tissues of female Fischer rats blood after 60 minutes intravenous administration; dose/g, range 0.15-0.23. In kind it is ADME, organism-based. To be noted: in vivo, 1 h.
The test system of data set [30] is Rattus norvegicus. As to the kind of experiment: Evaluated for the distribution of radioactivity in tissues of female Fischer rats liver after 5 minutes intravenous administration; dose/g, range 1.26-2.45. Format: ADME, organism-based. To be noted: in vivo.
In data set [31] the test system is Rattus norvegicus. The data set can be described thus: Evaluated for the distribution of radioactivity in tissues of female Fischer rats lungs after 60 minutes intravenous administration; dose/g, range 0.83-2.11. Format: ADME, organism-based, Lung. To be noted: in vivo, 1 h.
Data set [32] concerns Rattus norvegicus. The data set can be described thus: Evaluated for the distribution of radioactivity in tissues of female Fischer rats liver after 30 minutes intravenous administration; dose/g, range 0.57-0.72. Format: ADME, organism-based. Particulars: in vivo, 0.5 h.
Data set [33] concerns Rattus norvegicus. The data set can be described thus: Evaluated for the distribution of radioactivity in tissues of female Fischer rats thyroid after 60 minutes intravenous administration; dose/g, range 30-53. Particulars: in vivo, 1 h. In kind it is ADME, organism-based, Thyroid gland.
The subject of data set [34] is Rattus norvegicus. As to the kind of experiment: Evaluated for the distribution of radioactivity in tissues of female Fischer rats thyroid after 30 minutes intravenous administration; dose/g, range 32-42. Format: ADME, organism-based, Thyroid gland. To be noted: in vivo, 0.5 h.
Data set [35] deals with Rattus norvegicus. As to the kind of experiment: Evaluated for the distribution of radioactivity in tissues of female Fischer rats blood after 5 minutes intravenous administration; dose/g, range 0.25-0.34. Format: ADME, organism-based. Particulars: in vivo.
For data set [36], the system named is Rattus norvegicus. The data set can be described thus: Evaluated for the distribution of radioactivity in tissues of female Fischer rats kidneys after 60 minutes intravenous administration; dose/g, range 4.59-8.81. To be noted: in vivo, 1 h. In kind it is ADME, organism-based, Kidney.

Regarding `I/C=C/CCC[P+](c1ccccc1)(c1ccccc1)c1ccccc1.[I-]`, the Distribution in data set [1] stood at 0.49%; in data set [2] it was 31%; in [3] it was 0.62%; in data set [4] it was 1.28%; in [5], 1.48%; in data set [6], 4.4%. Moreover, the Distribution in [7] came to 0.29%; in data set [8] it was 6.8%; in data set [9], 1.72%; in data set [10], 0.14%; in data set [11], 3.99%; in data set [12], 4.19%. For the same compound, the Distribution stood at 0.12% in data set [13]; 33% in data set [14]; 37% in data set [15]; 1.18% in [16]; 1.48% in data set [17]; 9.36% in data set [18].

Consider `I/C=C/CCC[As+](c1ccccc1)(c1ccccc1)c1ccccc1.[I-]`, for which the Distribution turned out to be 3.22% in data set [19]; 0.27% in data set [20]; 3.37% in data set [21]; 1.24% in data set [22]; 1.09% in data set [23]; 13.14% in data set [24]. Besides, the Distribution in data set [25] came to 3.17%; in data set [26], 0.26%; in data set [27] it was 12.01%; in data set [28] it was 23%; in data set [29] it was 0.19%; in [30], 1.78%. Besides, the Distribution in data set [31] was found to be 1.31%; in data set [32], 0.64%; in data set [33], 43%; in [34], 37%; in data set [35], 0.31%; in [36], 6.92%.
